Laboratory results reported in article PMC7059817 (Biomolecules & Therapeutics, 2019).
Each block holds one compound with its values, some of them ahead of it.

Legend:
preformed Aβ1–42 fibrils [1] = target: T1, preformed Aβ1–42 fibrils (Homo sapiens, UniProt P05067); experiment: Aβ1–42 disaggregation assay; assay type: biochemical
Procedure, shortened: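 Fibrils preformed by incubating 20 μM recombinant human Aβ1–42 with 5 μM ThT in PBS buffer (pH 7.40), 37°C, 24 h. Test compound then added at final 10, 2, 0.4, 0.08 μM, or DMSO control, and incubated a further 7 h at 37°C. ThT fluorescence read every 2.5 min (ex 460/em 508 nm). EC50 from curves of percent change in ThT intensity versus concentration. Four independent experiments, duplicate samples; mean ± SEM.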

Aβ1–42 fibrils = Aβ1–42 fibrils (Homo sapiens, UniProt P05067); experiment: SDS-PAGE electrophoresis and immunoblotting with anti-Aβ antibody 6E10; details: 25 μM fibrils with 25 μM amentoflavone, glutaraldehyde cross-linked
Chain of Aβ1–42 fibrils (P05067 672-713): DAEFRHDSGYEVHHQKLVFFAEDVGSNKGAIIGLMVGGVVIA

[2] = target: Recombinant human Aβ1–42 peptide (Homo sapiens, UniProt P05067); experiment: Aβ1–42 aggregation assay; assay type: biochemical
Chain of Recombinant human Aβ1–42 peptide (P05067 672-713): as above
Procedure, shortened: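 Recombinant human Aβ1–42 (HFIP-treated) dissolved in DMSO, diluted into PBS (50 mM NaH2PO4, 100 mM NaCl, pH 7.40); final 20 μM Aβ1–42 with 5 μM ThT ± test compound at 10, 2, 0.4, 0.08 μM (from 10 mM DMSO stocks). Incubated 37°C for 24 h; ThT fluorescence read every 10 min, ex 460/em 508 nm. IC50 from concentration-response curves; mean ± SEM, 4 independent experiments.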

preformed Aβ1–42 fibrils [3] = target: T1, preformed Aβ1–42 fibrils; experiment: Atomic force microscopy imaging of preformed Aβ1–42 fibrils; details: 25 μM fibrils with 25 μM amentoflavone, 1 h

T1 sequence (P05067 672-713): as above

SMILES: COc1ccc(-c2cc(=O)c3c(O)cc(O)cc3o2)cc1-c1c(O)cc(O)c2c(=O)cc(-c3ccc(O)cc3)oc12 [Bilobetin, bilobetin]
- EC50 (preformed Aβ1–42 fibrils [1]): 2.45 ± 1.28 µM
- IC50 [2]: 1.53 ± 0.2 µM

SMILES: COc1cc(O)c2c(=O)cc(-c3ccc(OC)c(-c4c(O)cc(O)c5c(=O)cc(-c6ccc(O)cc6)oc45)c3)oc2c1 [Ginkgetin, ginkgetin]
- EC50 (preformed Aβ1–42 fibrils [1]): 6.81 ± 4.08 µM
- IC50 [2]: 4.92 ± 1.31 µM

SMILES: COc1ccc(-c2cc(=O)c3c(O)cc(O)c(-c4cc(-c5cc(=O)c6c(O)cc(O)cc6o5)ccc4OC)c3o2)cc1 [Isoginkgetin, isoginkgetin]
- EC50 (preformed Aβ1–42 fibrils [1]): > 10 µM
- IC50 [2]: 1.8 ± 0.38 µM

SMILES: COc1cc(O)c2c(=O)cc(-c3ccc(O)cc3)oc2c1-c1cc(-c2cc(=O)c3c(O)cc(O)cc3o2)ccc1O [Sotetsuflavone, sotetsuflavone]
- EC50 (preformed Aβ1–42 fibrils [1]): > 10 µM
- IC50 [2]: 8.7 ± 1.21 µM

The next compounds have a lower EC50 (preformed Aβ1–42 fibrils [1]) than those just listed; values first:

- EC50 (preformed Aβ1–42 fibrils [1]): 0.59 ± 0.19 µM
- Time to decline of ThT fluorescent intensity after addition (preformed Aβ1–42 fibrils [1]; concentration-dependent decline, preformed Aβ1–42 fibrils): ≤ 30 min
- Time to lowering of ThT fluorescent intensity after the treatment (preformed Aβ1–42 fibrils [1]; concentration-dependent, preformed Aβ1–42 fibrils): ≤ 1 h
- IC50 [2]: 0.26 ± 0.03 µM
SMILES: O=c1cc(-c2ccc(O)c(-c3c(O)cc(O)c4c(=O)cc(-c5ccc(O)cc5)oc34)c2)oc2cc(O)cc(O)c12 [Amentoflavone, amentoflavone]
- Conversion of Aβ1–42 fibrils to oligomers and monomers (immunoblot) (Aβ1–42 fibrils): did not increase the conversion of Aβ1–42 fibrils to oligomers and monomers
- Structural change of preformed Aβ1–42 fibrils (AFM) (preformed Aβ1–42 fibrils [3]): conformational changes of the fibrils into amorphous Aβ1–42 aggregates

- EC50 (preformed Aβ1–42 fibrils [1]): 2.04 ± 0.79 µM
- IC50 [2]: 0.29 ± 0.01 µM
SMILES: COc1cc(O)c2c(=O)cc(-c3ccc(O)c(-c4c(O)cc(O)c5c(=O)cc(-c6ccc(O)cc6)oc45)c3)oc2c1 [Sequoiaflavone]
